Source: PubChem (several laboratories)
aDG glyco act – increases alpha dystroglycan glycosylation; Pro5-aDG cells, alpha-DG glycosylation AlphaScreen (IIH6); 0% Pro5, 100% B10-LARGE cell signal; 360,000 tested, 0.22% active; AID 624168; activation, % at 10 µM;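 active = activation of at least 8% versus controls, or a plate z-score of at least 8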;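 note: Pro5 are CHO cells carrying HIG-tagged alpha-DG that lacks glycosylation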
Lipid droplet – modulators of hepatic lipid droplet formation; inhibition, % at 6.5 µM; AID 1656; AML12 mouse hepatocytes, oleate lipid droplets, BODIPY imaging; 240,000 tested, 0.4% active;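 active = lipid droplet intensity inhibited by at least 50%, with more than 500 cells counted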
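Assay system: AML12 hepatocytes (mouse); Probe or stimulus: oleic acid at 100 µM to induce lipid droplet formation; Dosing: compound at 6.5 µM only; Schedule: compound with oleate, overnight; Detection: fluorescence imaging, 20x objective, two fields per well; Measure: % inhibition of lipid droplet signal.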
V-ATPase pHluor – alters yeast V-ATPase proton transport; 350,000 tested, 0.37% active; S. cerevisiae, pHLuorin cytosolic pH fluorescence; AID 504577; response, % at 10 µM; in the data active = response mostly above about 7.3%, no sharp cut-off; inactive = mostly below about 5.4%; note: actives read high
ADAM10 inh – ADAM10 inhibition, QFRET primary screen; 370,000 tested, 0.62% active; O14672; recombinant ADAM10, EDANS/DABCYL FRET peptide cleavage, 3 h; inhibition, % at 7 µM;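 active = inhibition above a per-campaign cutoff equal to the mean of compounds falling between control-based bounds plus 3 SD, cut at about 20% in these data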
Target sequence (O14672 214-748 limits assumed): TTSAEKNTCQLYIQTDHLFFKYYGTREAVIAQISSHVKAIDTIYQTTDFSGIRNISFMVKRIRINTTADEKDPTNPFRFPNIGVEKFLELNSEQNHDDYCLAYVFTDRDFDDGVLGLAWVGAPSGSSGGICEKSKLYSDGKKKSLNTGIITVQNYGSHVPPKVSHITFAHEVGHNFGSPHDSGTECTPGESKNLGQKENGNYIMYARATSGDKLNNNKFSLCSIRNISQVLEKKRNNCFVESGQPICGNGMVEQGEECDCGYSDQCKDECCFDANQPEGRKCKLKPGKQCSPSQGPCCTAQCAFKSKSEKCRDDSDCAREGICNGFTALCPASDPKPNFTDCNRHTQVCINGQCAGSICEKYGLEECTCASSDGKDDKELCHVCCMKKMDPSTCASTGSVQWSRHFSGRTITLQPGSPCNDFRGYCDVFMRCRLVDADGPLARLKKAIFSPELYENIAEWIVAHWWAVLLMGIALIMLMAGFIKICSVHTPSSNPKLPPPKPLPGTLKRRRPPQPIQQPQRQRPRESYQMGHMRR
ADAM17 inh – inhibitors of human ADAM17 | P78536 | AID 720648 | inhibition, % at 6.95 µM | 370,000 tested, 0.83% active | recombinant ADAM17, EDANS/DABCYL FRET peptide cleavage;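 active = inhibition above the mean of compounds lying between control limits plus 3 SD, set per campaign, cut at about 8.5% in these data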
MPTP block – permeability transition pore inhibition; isolated mouse mitochondria, Ca2+ swelling absorbance, 30 min; inhibition, % at 10 µM; 360,000 tested, 1.4% active;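 active = inhibition of 50% or more, scaled per plate between neutral and stimulator controls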
Each line names hits and unclear results; the compound was inactive in the other large screens. Rows were chosen to be rich in hits. Some 3.1% of all compounds tested hit in one or more screens of this group.

COC(=O)[C@H](C(C)C)N(CCc1cn(Cc2ccc(C)cc2)nn1)S(=O)(=O)c1ccc(F)cc1Br	none (no result: aDG glyco act, Lipid droplet, V-ATPase pHluor, MPTP block)
CN1CCN(c2ccc(NC(=O)c3ccc(-c4ccc(Cl)cc4)o3)cc2)CC1	aDG glyco act 5.5
CCCn1c(O)c(N=NC(=O)CNC(=O)/C=C/c2ccc(OC)cc2)c2ccccc21	none
COC(=O)c1ccc(CSc2nnc(CS(=O)Cc3ccc(Br)cc3)n2-c2ccccc2)cc1 (stereo unspecified)	none
N#C/C(=C\c1sc(N2CCOCC2)nc1-c1ccccc1)C(=O)Nc1cccc2ccccc12	Lipid droplet 56 (no result: aDG glyco act, V-ATPase pHluor, ADAM10 inh, ADAM17 inh, MPTP block)
O=C(NCc1ccco1)c1ccc2c(c1)N(Cc1ccc(Cl)cc1)CCS2	V-ATPase pHluor 14
C=CCN1C(C(=O)OC)CN(Cc2cn(Cc3ccc(C)cc3)nn2)CCS1(=O)=O (stereo unspecified)	none (no result: aDG glyco act, Lipid droplet, V-ATPase pHluor, MPTP block)
CC(CCN1CCC(C(O)(c2ccccc2)c2ccccc2)CC1)Oc1cc(F)cc(C#N)c1 (stereo unspecified)	none (no result: aDG glyco act, Lipid droplet, V-ATPase pHluor, MPTP block)
Cc1ccc(C(=O)Oc2coc(CSc3ncccn3)cc2=O)cc1[N+](=O)[O-]	none (no result: aDG glyco act, Lipid droplet, V-ATPase pHluor, MPTP block)
O=C(CCSCc1cccc(Cl)c1)NCCc1ccc(Cl)cc1	V-ATPase pHluor 57.5
CC(C)(C)NCC(O)COc1ccccc1C(=O)CCc1ccccc1 (stereo unspecified)	aDG glyco act 2.5
CCCC(O)(c1ccc(Cl)cc1)C(CN1CCOCC1)c1ccc(Cl)cc1 (stereo unspecified)	none
Cc1ccc(/C=c2\s/c(=C(/C#N)C(=O)N3CCCC3)n(Cc3ccco3)c2=O)s1	ADAM10 inh 20
CCNC1=C(Cl)C(=O)c2ccccc2C1=O	aDG glyco act 12 (no result: V-ATPase pHluor)
COc1ccc(NC(=O)C(C)Sc2nnc3c4c(nc(-c5ccc(OC)cc5)n23)CC(C)(C)OC4)cc1 (stereo unspecified)	Lipid droplet 52
O=C(Nc1nc2ccccc2s1)c1ccc(OCC2CCCO2)cc1 (stereo unspecified)	Lipid droplet 51.9
N#Cc1cccc(NC(=O)OCCCN2CCC3(CCCCC3)C2=O)c1	none (no result: aDG glyco act, Lipid droplet, V-ATPase pHluor, MPTP block)
COc1cc(-c2coc3c(C(=O)NCc4ccccc4)cccc23)ccc1O	none (no result: Lipid droplet, V-ATPase pHluor)
Cc1ccc(C)c(NC(=O)c2cc(-c3ccc(Cl)cc3)nc3ccccc23)c1	none (no result: aDG glyco act, Lipid droplet, V-ATPase pHluor, MPTP block)
FC(F)(F)c1cc(-c2ccccc2)nc(NCc2cccnc2)n1	V-ATPase pHluor 20.0 (no result: Lipid droplet)
CCOC(=O)[C@@]12CCCC3=C1N(CCC3)C(=O)[C@H]2CC(=O)NCc1ccccc1	none (no result: aDG glyco act, Lipid droplet, V-ATPase pHluor, MPTP block)
O=C(O)CSc1cc(NS(=O)(=O)c2ccc(Cl)cc2)c2ccccc2c1O	aDG glyco act 3.8
CC[n+]1c(/C=C/c2c[nH]c3ccccc23)ccc2cc(C)ccc21	V-ATPase pHluor 8.2 (no result: aDG glyco act, MPTP block)
COc1ccc(NC(=O)Nc2ccc3c(c2)C(=O)N([C@H](C)CO)C[C@H](C)[C@@H](CN(C)Cc2ccc(Cl)c(Cl)c2)OCCCC[C@@H](C)O3)cc1	ADAM10 inh 21 (no result: Lipid droplet)
Nn1c(SC/C=C/c2ccccc2)nnc1-c1ccco1	V-ATPase pHluor 18
CCCN(C(=O)CSc1ccccc1C(=O)O)C1CCS(=O)(=O)C1 (stereo unspecified)	V-ATPase pHluor 14.6 (no result: Lipid droplet)
COc1ccc(S(=O)(=O)Nc2cc(SCC(=O)O)c(O)c3ccccc23)cc1	aDG glyco act 5.0
CCc1cc(=O)oc2cc(C)cc(O)c12	none (no result: Lipid droplet)
CC(=O)N1CCN(C(=O)CN2C(=O)CC(C)(C)S(=O)(=O)c3ccccc32)CC1	none (no result: aDG glyco act, Lipid droplet, V-ATPase pHluor, MPTP block)
CC(Nc1nc(-c2ccc(Cl)cc2)cs1)c1nc2cc(Cl)c(N3CCCCC3)cc2n1CCOCCO (stereo unspecified)	ADAM10 inh 21.7 (no result: Lipid droplet)
COCCCN1C(=O)[C@H](CC(=O)NCCCN2CCCC2=O)[C@]2(C(=O)OC)CCCCC=C12	none (no result: aDG glyco act, Lipid droplet, V-ATPase pHluor, MPTP block)
CCCc1cc(=O)oc2cc(OCc3cc(OC)c(OC)c(OC)c3)c(Cl)cc12	none (no result: Lipid droplet)
C[C@H](CO)N1C[C@H](C)[C@@H](CN(C)C(=O)Nc2ccc(C(F)(F)F)cc2)Oc2ccc(NC(=O)Nc3ccc(C(F)(F)F)cc3)cc2C1=O	ADAM10 inh 26, ADAM17 inh 13 (no result: Lipid droplet)
O=c1cc(N=Nc2ccc(Cl)cc2)[nH]c(=O)[nH]1	V-ATPase pHluor 13
COc1ccc(OC)c(C(=O)c2coc3ccc(O)c(CN(C)C)c23)c1	none
CN(Cc1ccccc1)C(=O)OCc1cn(Cc2c(F)cccc2F)nn1	none (no result: aDG glyco act, Lipid droplet, V-ATPase pHluor, MPTP block)
CNC(CC(=O)c1ccc([N+](=O)[O-])cc1)C(Cl)(Cl)Cl (stereo unspecified)	V-ATPase pHluor 69 (no result: ADAM10 inh, ADAM17 inh)
CC1CCCCC12NC(=O)N(CC(=O)N1CCN(S(=O)(=O)c3ccc4c(c3)CCC4)CC1)C2=O (stereo unspecified)	V-ATPase pHluor 25 (no result: Lipid droplet)
CCOC(=O)c1c(C)oc2c1C(=O)c1ccccc1C2=O	aDG glyco act 9.7
CCn1c(SCC(=O)Nc2nc(-c3ccc(C)cc3)cs2)nnc1-c1ccccc1O	ADAM17 inh 15
COc1ccc2c(c1)C[C@@H](CON1C(C)(C)CCCC1(C)C)N2S(=O)(=O)c1ccc(C)cc1	none (no result: aDG glyco act, Lipid droplet, V-ATPase pHluor, MPTP block)
O=S(=O)(Nc1ccc(S(=O)(=O)Nc2ccccc2)cc1)c1ccccc1	none (no result: Lipid droplet)
O=C(Nc1ccc2c(c1)OCCO2)NC1(C(F)(F)F)Oc2ccccc2O1	none (no result: Lipid droplet)
Cc1ccc(-n2c(Cc3cccn3C)nnc2SCC(=O)N2CCN(c3ccccc3)CC2)cc1	V-ATPase pHluor 20 (no result: Lipid droplet)
Cc1ccc(Cn2c(SCC(=O)N3CC(=O)Nc4ccccc43)nc3ccccc3c2=O)cc1	ADAM17 inh 8.9
COc1ccccc1/C=C/C(=C1/C(=O)N(c2ccccc2)N=C1C)c1ccc(C)cc1	Lipid droplet 53
COc1ccc(CNC(=O)CCS(=O)(=O)Cc2cccc(Cl)c2)c(OC)c1	V-ATPase pHluor 14.3
CCSc1ccc2nnc(-c3cccs3)n2n1	none
O=C(NCCc1ccccc1)C(=O)N/N=C/c1ccc2c(c1)OCO2	none (no result: Lipid droplet)
Cc1cc(C(=O)N2CCc3c([nH]c4ccccc34)C2c2cccc(Cl)c2)nn1C (stereo unspecified)	Lipid droplet 67
Cn1ncc(S(=O)(=O)Cc2ccccc2)c(Cl)c1=O	V-ATPase pHluor 19
CC(C)[C@H](NC(=O)[C@@H]1Cc2ccccc2CN1C(=O)OC(C)(C)C)C(=O)NC1CCCC1	none
COc1ccc(C(=O)NCC(C)(C)N2CCOCC2)cc1S(=O)(=O)NCc1ccc(Cl)cc1	V-ATPase pHluor 21 (no result: Lipid droplet)
CCOc1ccc(OCc2ccc(C(=O)N3CCCC3)o2)cc1	none
CCCN1CCC(=NNc2ccc(S(=O)(=O)N3CCOCC3)cc2[N+](=O)[O-])CC1	none
Cc1ccc(C(=O)CSc2nnc(-c3ccccn3)n2-c2ccccc2)cc1	none (no result: aDG glyco act, Lipid droplet, V-ATPase pHluor, MPTP block)
CN1[C@H](Cc2ccccc2)COc2cc(N3CCCC3)ccc2S1(=O)=O	none (no result: aDG glyco act, Lipid droplet, V-ATPase pHluor, MPTP block)
O=C1C=CC(=O)N1CCNc1ncc(C(F)(F)F)cc1Cl	V-ATPase pHluor 13
Cc1cc(C)c(S(=O)(=O)/N=C2/C=C(SCC(=O)O)C(=O)c3ccccc32)cc1C	aDG glyco act 12 (no result: ADAM10 inh, ADAM17 inh)
Cc1cccc(N2CCN(S(=O)(=O)c3ccc(S(=O)(=O)N4CCCC4)cc3)CC2)c1C	none
